# ChEMBL document CHEMBL4665875, “Synthesis, biological evaluation and in silico modeling of novel pan-genotypic NS5A inhibitors” (Bioorg Med Chem, 2020)
# What was measured:
# [1] = Cytotoxicity against HCV genotype 1b NS5A infected human HuH7 cells assessed as reduction in cell viability measured after 72 hrs by CellTiter-Glo assay; settings: HuH7 cells infected with HCV genotype 1b NS5A
# [2] = AUC (0 to infinity) in Sprague-Dawley rat at 2 mg/kg, iv measured after 24 hrs by LC-MS/MS analysis; assay type: ADME, organism-based; parameters: route intravenous, dose 2 mg/kg, time 24 hrs; settings: in vivo
# Procedure, shortened: (§1)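 Male Sprague-Dawley rats (8–10 weeks), jugular-vein catheterized and fasted 12 h with water available. Intravenous dose of 2 mg/kg given in 10% DMSO/10% Solutol/80% 0.05 M N-methylglucamine. Blood taken into EDTA at 5, 15, 30 min and 1, 2, 4, 8 and 24 h. Plasma precipitated with acetonitrile plus tolbutamide internal standard, then analysed by LC-MS/MS.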
# [3] = Half life in Sprague-Dawley rat at 2 mg/kg, iv measured after 24 hrs by LC-MS/MS analysis; assay type: ADME, organism-based; settings: in vivo
# Procedure, shortened: as §1
# [4] = AUClast in Sprague-Dawley rat at 2 mg/kg, iv measured after 24 hrs by LC-MS/MS analysis; assay type: ADME, organism-based; parameters: route intravenous, time 24 hrs, dose 2 mg/kg; settings: in vivo
# Procedure, shortened: as §1
# [5] = Tmax in Sprague-Dawley rat at 2 mg/kg, iv measured after 24 hrs by LC-MS/MS analysis; assay type: ADME, organism-based; settings: in vivo
# Procedure, shortened: as §1
# [6] = Half life in Sprague-Dawley rat at 10 mg/kg, po measured after 24 hrs by LC-MS/MS analysis; assay type: ADME, organism-based; settings: in vivo; for half-life: Sprague-Dawley
# Procedure, shortened: (§2)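 Male Sprague-Dawley rats (8–10 weeks), jugular-vein catheterized and fasted 12 h with water available. Oral dose of 10 mg/kg given in 0.5% methyl cellulose. Blood taken into EDTA at 15, 30 min and 1, 2, 4, 8 and 24 h. Plasma protein-precipitated with acetonitrile containing tolbutamide internal standard, held at −20 °C for 15 min, centrifuged, then analysed by LC-MS/MS.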
# [7] = MRT (0 to infinity) in Sprague-Dawley rat at 10 mg/kg, po measured after 24 hrs by LC-MS/MS analysis; assay type: ADME, organism-based; settings: in vivo
# Procedure, shortened: as §2
# [8] = Oral bioavailability in Sprague-Dawley rat at 10 mg/kg, po measured after 24 hrs by LC-MS/MS analysis; assay type: ADME, organism-based; settings: in vivo
# Procedure, shortened: as §2
# [9] = Tmax in Sprague-Dawley rat at 10 mg/kg, po measured after 24 hrs by LC-MS/MS analysis; assay type: ADME, organism-based; settings: in vivo
# Procedure, shortened: as §2
# [10] = MRT (0 to infinity) in Sprague-Dawley rat at 2 mg/kg, iv measured after 24 hrs by LC-MS/MS analysis; assay type: ADME, organism-based; settings: in vivo
# Procedure, shortened: as §1
# [11] = MRTlast in Sprague-Dawley rat at 10 mg/kg, po measured after 24 hrs by LC-MS/MS analysis; assay type: ADME, organism-based; settings: in vivo
# Procedure, shortened: as §2
# [12] = MRTlast in Sprague-Dawley rat at 2 mg/kg, iv measured after 24 hrs by LC-MS/MS analysis; assay type: ADME, organism-based; settings: in vivo
# Procedure, shortened: as §1
# [13] = AUC (0 to infinity) in Sprague-Dawley rat at 10 mg/kg, po measured after 24 hrs by LC-MS/MS analysis; assay type: ADME, organism-based; parameters: route oral, time 24 hrs, dose 10 mg/kg; settings: in vivo; for AUC(0-inf): Sprague-Dawley
# Procedure, shortened: as §2
# [14] = Cmax in Sprague-Dawley rat at 10 mg/kg, po measured after 24 hrs by LC-MS/MS analysis; assay type: ADME, organism-based; parameters: route oral, time 24 hrs, dose 10 mg/kg; settings: in vivo
# Procedure, shortened: as §2
# [15] = Cmax in Sprague-Dawley rat at 2 mg/kg, iv measured after 24 hrs by LC-MS/MS analysis; assay type: ADME, organism-based; parameters: route intravenous, dose 2 mg/kg, time 24 hrs; settings: in vivo
# Procedure, shortened: as §1
# [16] = AUClast in Sprague-Dawley rat at 10 mg/kg, po measured after 24 hrs by LC-MS/MS analysis; assay type: ADME, organism-based; parameters: route oral, dose 10 mg/kg, time 24 hrs; settings: in vivo
# Procedure, shortened: as §2
# [17] = molecular target: T1, Nonstructural protein 5A (Hepatitis C virus) (UniProt Q5L478); assay: Potency index, ratio of AV-4025 IC50 to test compound IC50 for inhibition of HCV genotype 3a NS5A infected in Huh7 cells assessed as reduction in viral replication incubated 3 days and measured by bright Glo-luciferase reporter gene assay; assay type: cell-based; settings: Hepatitis C virus subtype 3a; time 3.0 day
# T1 sequence (whole entry): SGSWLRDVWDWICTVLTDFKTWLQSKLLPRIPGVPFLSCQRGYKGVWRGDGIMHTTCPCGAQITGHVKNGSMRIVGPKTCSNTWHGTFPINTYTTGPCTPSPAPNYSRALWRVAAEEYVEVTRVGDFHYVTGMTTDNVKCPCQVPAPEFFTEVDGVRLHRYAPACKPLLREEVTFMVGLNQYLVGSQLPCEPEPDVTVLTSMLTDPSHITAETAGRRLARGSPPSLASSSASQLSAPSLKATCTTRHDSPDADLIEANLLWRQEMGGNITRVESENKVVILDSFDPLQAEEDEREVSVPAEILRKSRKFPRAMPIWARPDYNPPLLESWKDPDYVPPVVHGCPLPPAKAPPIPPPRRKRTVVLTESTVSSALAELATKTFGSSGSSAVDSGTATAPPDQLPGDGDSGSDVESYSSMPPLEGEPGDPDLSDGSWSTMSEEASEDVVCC
compound,measurement,setting,value
COC(=O)N[C@H](C(=O)N1CCC[C@H]1c1ncc(-c2ccc(C#CC#Cc3cnc([C@@H]4CCCN4C(=O)[C@H](NC(=O)OC)c4ccccc4)[nH]3)c(-c3cccc(C(C)(C)C)c3)c2)[nH]1)C(C)C,CC50 at 72 h,[1],> 10 µM
COC(=O)N[C@H](C(=O)N1CCC[C@H]1c1ncc(-c2ccc(C#CC#Cc3cnc([C@@H]4CCCN4C(=O)[C@H](NC(=O)OC)c4ccccc4)[nH]3)c(-c3cccc(F)c3F)c2)[nH]1)C(C)C,AUC(0-inf),[2],285 ng·h/mL
same,half-life,[3],4.6 h
same,AUC(0-t) at 24 h,[4],279 ng·h/mL
same,Tmax,[5],4.98 min
same,half-life,[6],0.6 h
same,MRT inf,[7],1.5 h
same,bioavailability,[8],4.3%
same,Tmax,"[9]; Sprague-Dawley, read-out: Tmax",1 h
same,MRT inf,[10],4.7 h
same,MRT last at 24 h,[11],1.4 h
same,MRT last at 24 h,[12],4.2 h
same,AUC(0-inf),[13],61.7 ng·h/mL
same,Cmax,"[14]; Sprague-Dawley, read-out: Cmax",38.3 ng/mL
same,Cmax,[15],114 ng/mL
same,AUC(0-t) at 24 h,[16],58.7 ng·h/mL
COC(=O)N[C@H](C(=O)N1CCC[C@H]1c1ncc(-c2ccc(C#CC#Cc3cnc([C@@H]4CCCN4C(=O)[C@H](NC(=O)OC)c4ccccc4)[nH]3)c(Sc3ccccc3)c2)[nH]1)C(C)C,CC50 at 72 h,[1],> 10 µM
COC(=O)N[C@H](C(=O)N1CCC[C@H]1c1ncc(C#CC#Cc2ccc(-c3cnc([C@@H]4CCCN4C(=O)[C@@H](NC(=O)OC)C(C)C)[nH]3)cc2-c2cccc(-c3ccccc3)c2)[nH]1)C(C)C,CC50 at 72 h,[1],> 10 µM
COC(=O)N[C@H](C(=O)N1CCC[C@H]1c1ncc(-c2ccc(C#CC#Cc3cnc([C@@H]4CCCN4C(=O)[C@H](NC(=O)OC)c4ccccc4)[nH]3)c(-c3ccccc3)c2)[nH]1)C(C)C.Cl.Cl,AUC(0-inf),[2],8330 ng·h/mL
same,half-life,[3],1.2 h
same,AUC(0-t) at 24 h,[4],8260 ng·h/mL
same,Tmax,[5],4.98 min
same,half-life,[6],1.6 h
same,CC50 at 72 h,[1],> 10 µM
same,MRT inf,[7],3.1 h
same,bioavailability,[8],31%
same,Tmax,"[9]; Sprague-Dawley, read-out: Tmax",2 h
same,MRT inf,[10],1.3 h
same,MRT last at 24 h,[11],2.8 h
same,MRT last at 24 h,[12],1.2 h
same,AUC(0-inf),[13],13100 ng·h/mL
same,Cmax,"[14]; Sprague-Dawley, read-out: Cmax",2980 ng/mL
same,Cmax,[15],7760 ng/mL
same,AUC(0-t) at 24 h,[16],12600 ng·h/mL
COC(=O)N[C@H](C(=O)N1CCC[C@H]1c1ncc(-c2ccc(C#CC#Cc3cnc([C@@H]4CCCN4C(=O)[C@H](NC(=O)OC)c4ccccc4)[nH]3)c(N3CCN(C)CC3)c2)[nH]1)C(C)C,CC50 at 72 h,[1],> 10 µM
COC(=O)N[C@H](C(=O)N1CCC[C@H]1c1ncc(C#CC#Cc2ccc(-c3cnc([C@@H]4CCCN4C(=O)[C@@H](NC(=O)OC)C(C)C)[nH]3)cc2-c2ccc(C(C)(C)C)cc2)[nH]1)C(C)C,CC50 at 72 h,[1],> 10 µM
COC(=O)N[C@H](C(=O)N1CCC[C@H]1c1ncc(-c2ccc(C#CC#Cc3cnc([C@@H]4CCCN4C(=O)[C@H](NC(=O)OC)c4ccccc4)[nH]3)c(-c3cccc(F)c3F)c2)[nH]1)C(C)C.Cl.Cl,AUC(0-inf),[2],2730 ng·h/mL
same,half-life,[3],3.2 h
same,AUC(0-t) at 24 h,[4],2720 ng·h/mL
same,Tmax,[5],4.98 min
same,t1/2,"[6]; 10 mg/kg, 24 h",2.5 h
same,CC50 at 72 h,[1],> 10 µM
same,MRT inf,[7],0.4 h
same,bioavailability,[8],2.4%
same,Tmax,"[9]; 10 mg/kg, 24 h",0.7 h
same,MRT inf,[10],3.3 h
same,MRT last at 24 h,[11],0.3 h
same,MRT last at 24 h,[12],3.2 h
same,AUC,[13]; 24 h,328.7 ng·h/mL
same,Cmax,[14]; 24 h,15.2 ng/mL
same,Cmax,[15],1160 ng/mL
same,AUC(0-t) at 24 h,[16],271 ng·h/mL
COC(=O)N[C@H](C(=O)N1CCC[C@H]1c1ncc(-c2ccc(C#CC#Cc3cnc([C@@H]4CCCN4C(=O)[C@H](NC(=O)OC)c4ccccc4)[nH]3)c(-c3cccc(-c4ccccc4)c3)c2)[nH]1)C(C)C,CC50 at 72 h,[1],> 10 µM
COC(=O)N[C@H](C(=O)N1CCC[C@H]1c1ncc(C#CC#Cc2ccc(-c3cnc([C@@H]4CCCN4C(=O)[C@@H](NC(=O)OC)C(C)C)[nH]3)cc2-c2ccccc2)[nH]1)C(C)C,CC50 at 72 h,[1],> 10 µM
COC(=O)N[C@H](C(=O)N1CCC[C@H]1c1ncc(-c2cc(F)c(C#CC#Cc3cnc([C@@H]4CCCN4C(=O)[C@H](NC(=O)OC)c4ccccc4)[nH]3)c(-c3ccccc3)c2)[nH]1)C(C)C,CC50 at 72 h,[1],> 10 µM
COC(=O)N[C@H](C(=O)N1CCC[C@H]1c1ncc(-c2ccc(C#CC#Cc3cnc([C@@H]4CCCN4C(=O)[C@H](NC(=O)OC)c4ccccc4)[nH]3)c(-c3ccc(-c4ccccc4)cc3)c2)[nH]1)C(C)C,CC50 at 72 h,[1],> 10 µM
COC(=O)N[C@H](C(=O)N1CCC[C@H]1c1ncc(-c2ccc(C#CC#Cc3cnc([C@@H]4CCCN4C(=O)[C@H](NC(=O)OC)c4ccccc4)[nH]3)cc2)[nH]1)C(C)C,CC50 at 72 h,[1],> 10 µM
same,Ratio IC50,[17],13
